Source: ChEMBL document CHEMBL1142666, “Novel [2',5'-bis-O-(tert-butyldimethylsilyl)-beta-D-ribofuranosyl]- 3'-spiro-5''-(4''-amino-1'',2''-oxathiole-2'',2" -dioxide) derivatives with anti-HIV-1 and anti-human-cytomegalovirus activity” (J Med Chem, 2005)

Columns and labels:
Settings in all cases: Homo sapiens
[1] = tested on: CCRF-CEM; experiment: Effective concentration required to inhibit HIV-1 IIIB in CEM cell culture; type: functional, cell-based
Summary of the method: (§1)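 CEM cells (4 × 10^5/mL) infected at ~100 CCID50/mL and mixed with compound dilutions. Giant cell formation scored microscopically at day 4. EC50 = concentration inhibiting virus-induced cytopathicity by 50%.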

[2] = tested on: MT4; experiment: Effective concentration required to inhibit HIV-2 ROD in MT-4 cell culture; type: functional, cell-based
Summary of the method: (§2)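 MT-4 cells (3 × 10^5/mL) infected at ~100 CCID50/mL and mixed with compound dilutions. Cytopathicity read by trypan blue exclusion at day 5. EC50 = concentration giving 50% protection against virus-induced loss of viability.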

[3] = tested on: HEL; experiment: Minimal cytotoxic concentration required to cause microscopically visible alteration of cell morphology in HEL Cells; type: functional
Summary of the method: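 Uninfected HEL cells exposed to compound. Minimum cytotoxic concentration is the lowest level giving a microscopically detectable change in cell morphology.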

[4] = tested on: HEL; experiment: Cytostatic concentration required to inhibit HEL cell proliferation; type: functional
Summary of the method: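 HEL fibroblasts seeded at 5 × 10^3 cells/well and grown 24 h, then given compound in duplicate. After 3 days at 37 °C in 5% CO2, cell number read on a Coulter counter. CC50 = concentration reducing cell growth by 50%.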

[5] = tested on: MT4; experiment: Cytostatic concentration required to inhibit MT-4 cell proliferation; type: functional
Summary of the method: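 Mock-infected MT-4 cells (3 × 10^5/mL) incubated with compound dilutions for 5 days. Viable cells counted by trypan blue exclusion. CC50 = concentration reducing viable MT-4 cell number by 50%.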

[6] = tested on: HEL; experiment: Effective concentration required to inhibit HCMV AD-169 in HEL Cells; type: functional, cell-based
Summary of the method: (§3)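 Confluent HEL cells infected with HCMV at 100 PFU/well. After 1-2 h, residual virus removed and MEM with 2% inactivated FCS added, with compound in duplicate at 5-fold dilution steps. After 7 days at 37 °C in 5% CO2, cells fixed with ethanol and Giemsa-stained; plaques or CPE scored microscopically. IC50 interpolated graphically; mean of two independent experiments.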

[7] = tested on: HEL; experiment: Effective concentration required to inhibit HCMV Davis in HEL Cells; type: functional, cell-based; summary of the method: as §3
[8] = tested on: CCRF-CEM; experiment: Cytostatic concentration required to inhibit CEM cell proliferation; type: functional
Summary of the method: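 CEM cells, mock-infected, grown with serial compound dilutions for 4 days. CC50 taken as the concentration that inhibits CEM cell proliferation by 50%.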

[9] = tested on: MT4; experiment: Effective concentration required to inhibit HIV-1 IIIB in MT-4 cell culture; type: functional, cell-based; summary of the method: as §2
[10] = tested on: CCRF-CEM; experiment: Effective concentration required to inhibit HIV-2 ROD in CEM cell culture; type: functional, cell-based; summary of the method: as §1
[11] = tested on: CCRF-CEM; experiment: Cytostatic concentration of the cell proliferation; type: functional

SMILES: COC(=O)CCNC1=CS(=O)(=O)O[C@@]12[C@@H](CO[Si](C)(C)C(C)(C)C)O[C@@H](n1cc(C)c(=O)n(C)c1=O)[C@@H]2O[Si](C)(C)C(C)(C)C
- EC50 [1]: > 250 µM
- EC50 [2]: > 250 µM
- MCC [3]: ≥ 400 µM
- CC50 [4]: 94 µM
- CC50 [5]: > 250 µM
- EC50 [6]: > 400 µM
- EC50 [7]: > 400 µM
- CC50 [8]: > 250 µM
- EC50 [9]: > 250 µM
- EC50 [10]: > 250 µM

SMILES: Cc1cn([C@@H]2O[C@H](CO[Si](C)(C)C(C)(C)C)[C@@]3(OS(=O)(=O)C=C3NCCC(=O)OCc3ccccc3)[C@H]2O[Si](C)(C)C(C)(C)C)c(=O)n(C)c1=O
- EC50 [1]: > 250 µM
- EC50 [2]: > 250 µM
- MCC [3]: ≥ 400 µM
- CC50 [4]: > 200 µM
- CC50 [5]: > 250 µM
- EC50 [6]: > 400 µM
- EC50 [7]: > 400 µM
- CC50 [8]: > 250 µM
- EC50 [9]: > 250 µM
- EC50 [10]: > 250 µM

SMILES: Cc1cn([C@@H]2O[C@H](CO[Si](C)(C)C(C)(C)C)[C@@]3(OS(=O)(=O)C=C3NCC(=O)O)[C@H]2O[Si](C)(C)C(C)(C)C)c(=O)n(C)c1=O
- EC50 [1]: > 10 µM
- EC50 [2]: > 10 µM
- MCC [3]: 300 µM
- CC50 [4]: 136 µM
- CC50 [5]: 30 µM
- EC50 [6]: ≥ 50 µM
- EC50 [7]: 32 µM
- CC50 [8]: 65 µM
- EC50 [9]: > 10 µM
- EC50 [10]: > 10 µM

SMILES: Cc1cn([C@@H]2O[C@H](CO[Si](C)(C)C(C)(C)C)[C@@]3(OS(=O)(=O)C=C3NCCC(=O)O)[C@H]2O[Si](C)(C)C(C)(C)C)c(=O)n(C)c1=O
- EC50 [1]: > 10 µM
- EC50 [2]: > 50 µM
- MCC [3]: 80 µM
- CC50 [4]: 34 µM
- CC50 [5]: 11.5 µM
- EC50 [6]: > 16 µM
- EC50 [7]: 8 µM
- CC50 [8]: 19.4 µM
- EC50 [9]: > 50 µM
- EC50 [10]: > 10 µM

SMILES: Cc1cn([C@@H]2O[C@H](CO[Si](C)(C)C(C)(C)C)[C@@]3(OS(=O)(=O)C=C3NCC(N)=O)[C@H]2O[Si](C)(C)C(C)(C)C)c(=O)n(C)c1=O
- EC50 [1]: > 2 µM
- EC50 [2]: > 10 µM
- MCC [3]: 16 µM
- CC50 [4]: 13.5 µM
- CC50 [5]: 14.9 µM
- EC50 [6]: > 3.2 µM
- EC50 [7]: > 3.2 µM
- CC50 [8]: 14.6 µM
- EC50 [9]: > 10 µM
- EC50 [10]: > 2 µM

SMILES: Cc1cn([C@@H]2O[C@H](CO[Si](C)(C)C(C)(C)C)[C@@]3(OS(=O)(=O)C=C3NCCC(N)=O)[C@H]2O[Si](C)(C)C(C)(C)C)c(=O)n(C)c1=O
- EC50 [1]: 5 µM
- EC50 [2]: > 10 µM
- MCC [3]: ≥ 80 µM
- CC50 [4]: 14.8 µM
- CC50 [5]: 20 µM
- EC50 [6]: > 16 µM
- EC50 [7]: 29 µM
- CC50 [11]: 21 µM
- EC50 [9]: > 10 µM
- EC50 [10]: > 10 µM
